Assay results published in ChEMBL document CHEMBL4251654, “Structure-based design of human immuno- and constitutive proteasomes inhibitors” (Eur J Med Chem, 2018).
pIC50: −log10 of the molar value. Calls of active or inactive are those of the source. No cut-off for these calls is given here.

Columns and labels:
[1] = target: T1, Proteasome Macropain subunit MB1 (Homo sapiens, UniProt P28074); test: Inhibition of human 20S constitutive proteasome beta-5 using Suc-LLVY-AMC as substrate incubated for 15 mins measured for 45 mins by fluorescence assay
T1 sequence (P28074 whole entry): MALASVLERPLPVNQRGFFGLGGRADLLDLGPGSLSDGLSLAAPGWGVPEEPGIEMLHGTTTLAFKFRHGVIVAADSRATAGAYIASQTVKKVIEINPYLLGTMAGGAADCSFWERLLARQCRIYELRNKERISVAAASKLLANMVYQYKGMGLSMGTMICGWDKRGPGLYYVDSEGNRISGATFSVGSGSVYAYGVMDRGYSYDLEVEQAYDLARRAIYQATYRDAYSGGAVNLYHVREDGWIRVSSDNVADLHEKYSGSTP
Procedure, shortened: (§1)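 Human 20S cCP or iCP (0.3 nM) was exposed to compound (0.001-50 μM) for 15 min in pH 8 buffer of 20 mM Tris-HCl, 10% glycerol, 0.01% SDS, 2% DMSO. Suc-LLVY-AMC at 20 μM followed. Fluorescence (ex 360/em 460 nm) was read 45 min at 37 °C versus untreated enzyme.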

[2] = target: T2, Proteasome subunit beta type-9 (Homo sapiens) (UniProt P28065); test: Inhibition of human 20S immunoproteasome beta-1 at 50 uM using Ac-PAL-AMC as substrate incubated for 15 mins measured for 45 mins by fluorescence assay relative to control
T2 sequence (whole entry): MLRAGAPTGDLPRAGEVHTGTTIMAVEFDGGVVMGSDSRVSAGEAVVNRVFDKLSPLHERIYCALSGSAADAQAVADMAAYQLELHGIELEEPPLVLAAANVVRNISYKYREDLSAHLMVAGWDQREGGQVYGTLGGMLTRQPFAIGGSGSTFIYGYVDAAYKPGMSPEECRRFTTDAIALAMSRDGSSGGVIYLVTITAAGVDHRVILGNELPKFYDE
Procedure, shortened: (§2)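 Human 20S immunoproteasome (0.3 nM) was given 15 min with compound (0.001-50 μM) in pH 8 buffer of 20 mM Tris-HCl, 10% glycerol, 0.01% SDS, 2% DMSO. Ac-PAL-AMC at 50 μM was the substrate. Fluorescence (ex 360/em 460 nm) was followed 45 min at 37 °C relative to control.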

[3] = target: T3, Proteasome subunit beta type-10 (Homo sapiens) (UniProt P40306); test: Inhibition of human 20S immunoproteasome beta-2 at 50 uM using BocLRR-AMC as substrate incubated for 15 mins measured for 45 mins by fluorescence assay relative to control
T3 sequence (whole entry): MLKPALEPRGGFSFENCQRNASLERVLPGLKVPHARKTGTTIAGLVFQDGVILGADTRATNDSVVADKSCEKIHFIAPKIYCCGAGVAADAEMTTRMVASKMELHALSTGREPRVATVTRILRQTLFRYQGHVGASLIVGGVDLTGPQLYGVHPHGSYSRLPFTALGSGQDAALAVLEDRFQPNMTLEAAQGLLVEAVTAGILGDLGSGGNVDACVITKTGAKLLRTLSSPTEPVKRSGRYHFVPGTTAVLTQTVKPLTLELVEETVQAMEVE

[4] = target: T4, Proteasome component C5 (Homo sapiens) (UniProt P20618); test: Inhibition of human 20S constitutive proteasome beta-1 at 50 uM using Z-LLE-betaNA as substrate incubated for 15 mins measured for 45 mins by fluorescence assay relative to control
T4 sequence (whole entry): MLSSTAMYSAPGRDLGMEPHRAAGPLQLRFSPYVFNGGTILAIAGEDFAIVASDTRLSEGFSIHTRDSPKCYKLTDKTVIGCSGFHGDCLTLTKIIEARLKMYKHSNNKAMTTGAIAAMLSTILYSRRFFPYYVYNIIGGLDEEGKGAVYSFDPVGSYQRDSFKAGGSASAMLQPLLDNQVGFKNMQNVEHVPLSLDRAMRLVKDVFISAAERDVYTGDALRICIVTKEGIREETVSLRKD
Procedure, shortened: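 Human 20S constitutive proteasome, 0.3 nM, was preincubated 15 min with compound (0.001-50 μM) in pH 8 Tris-HCl 20 mM, 10% glycerol, 0.01% SDS, 2% DMSO. Z-LLE-βNA at 50 μM was added. βNA fluorescence (ex 340/em 404 nm) was monitored 45 min at 37 °C against an untreated control.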

[5] = target: T5, Proteasome subunit beta type-8 (Homo sapiens) (UniProt P28062); test: Inhibition of human 20S immunoproteasome beta-5 at 50 uM using Suc-LLVY-AMC as substrate incubated for 15 mins measured for 45 mins by fluorescence assay relative to control; procedure, shortened: as §1
T5 sequence (whole entry): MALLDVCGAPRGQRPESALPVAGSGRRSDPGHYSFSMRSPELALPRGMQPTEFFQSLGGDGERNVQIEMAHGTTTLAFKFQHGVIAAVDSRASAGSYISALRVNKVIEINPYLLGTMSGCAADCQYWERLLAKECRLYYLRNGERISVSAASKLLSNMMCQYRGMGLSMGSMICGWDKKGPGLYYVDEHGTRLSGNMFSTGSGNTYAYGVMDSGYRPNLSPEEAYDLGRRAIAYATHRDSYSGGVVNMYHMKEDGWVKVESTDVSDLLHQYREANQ

[6] = target: T6, Proteasome Macropain subunit MB1 (Homo sapiens) (UniProt P28074); test: Inhibition of human 20S constitutive proteasome beta-5 at 50 uM using Suc-LLVY-AMC as substrate incubated for 15 mins measured for 45 mins by fluorescence assay relative to control; procedure, shortened: as §1
T6 sequence (whole entry): T1 sequence (P28074 whole entry)

[7] = target: T7, Proteasome subunit beta type-9 (Homo sapiens, UniProt P28065); test: Inhibition of human 20S immunoproteasome beta-1 using Ac-PAL-AMC as substrate incubated for 15 mins measured for 45 mins by fluorescence assay; procedure, shortened: as §2
T7 sequence (P28065 whole entry): T2 sequence (whole entry)

[8] = target: Proteasome Macropain subunit (Homo sapiens) (UniProt P49721); test: Inhibition of human 20S constitutive proteasome beta-2 at 50 uM using BocLRR-AMC as substrate incubated for 15 mins measured for 45 mins by fluorescence assay relative to control
Sequence of Proteasome Macropain subunit (Homo sapiens) (P49721 whole entry): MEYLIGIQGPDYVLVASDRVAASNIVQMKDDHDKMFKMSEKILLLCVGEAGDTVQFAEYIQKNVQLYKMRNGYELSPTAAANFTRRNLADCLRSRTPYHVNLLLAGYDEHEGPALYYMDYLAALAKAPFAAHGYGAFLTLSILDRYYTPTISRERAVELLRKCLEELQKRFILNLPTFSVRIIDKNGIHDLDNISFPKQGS
Procedure, shortened: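 Purified human 20S proteasome (cCP or iCP), 0.3 nM, preincubated 15 min with compound (0.001-50 μM) in pH 8 buffer of 20 mM Tris-HCl, 10% glycerol, 0.005% Triton X-100, 2% DMSO. Then Boc-LRR-AMC at 50 μM was added. AMC fluorescence (ex 360/em 460 nm) was followed 45 min at 37 °C. Activity is relative to an untreated control.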

[9] = target: T8, Proteasome subunit beta type-8 (Homo sapiens, UniProt P28062); test: Inhibition of human 20S immunoproteasome beta-5 using Suc-LLVY-AMC as substrate incubated for 15 mins measured for 45 mins by fluorescence assay; procedure, shortened: as §1
T8 sequence (P28062 whole entry): T5 sequence (whole entry)

[10] = target: T9, Proteasome subunit beta type-10 (Homo sapiens, UniProt P40306); test: Inhibition of human 20S immunoproteasome beta-2 using BocLRR-AMC as substrate incubated for 15 mins measured for 45 mins by fluorescence assay
T9 sequence (P40306 whole entry): T3 sequence (whole entry)

Row | Structure (SMILES) | pIC50 [1] | inhibition [2] | inhibition [3] | inhibition [4] | inhibition [5] [%] | inhibition [6] [%] | pIC50 [7] | inhibition [8] | pIC50 [9] | pIC50 [10]
1 | C[C@H](NC(=O)[C@H](Cc1ccc(OCc2ccccc2)cc1)NC(=O)OC(C)(C)C)C(=O)N[C@@H](C[C@@]1(O)C(=O)N(C)c2ccccc21)C(=O)NCc1ccccc1 | 5.17 | > 85% | 18% | > 85% | > 85 | > 85 | 5.05 | 56% | 5.21 | –
2 | NCCCC[C@H](NC(=O)[C@@H](N)Cc1ccc(OCc2ccccc2)cc1)C(=O)N[C@@H](C[C@]1(O)C(=O)Nc2ccccc21)C(=O)NCc1ccccc1 | 5.54 | > 85% | > 85% | > 85% | > 85 | > 85 | 5.37 | > 85% | 5.42 | 6.09
3 | C[C@H](NC(=O)[C@H](Cc1ccc(OCc2ccccc2)cc1)NC(=O)OC(C)(C)C)C(=O)N[C@@H](C[C@]1(O)C(=O)Nc2ccccc21)C(=O)NCCc1ccccc1 | 5.22 | > 85% | 26% | > 85% | > 85 | > 85 | 5.14 | 45% | 5.19 | –
4 | C[C@@H](NC(=O)[C@H](Cc1ccc(OCc2ccccc2)cc1)NC(=O)OC(C)(C)C)C(=O)N[C@@H](C[C@]1(O)C(=O)Nc2ccccc21)C(=O)NCc1ccccc1 | 5.04 | > 85% | > 85% | > 85% | > 85 | > 85 | 4.90 | > 85% | 4.88 | 4.67
5 | C[C@H](NC(=O)[C@H](Cc1ccc(OCc2ccccc2)cc1)NC(=O)OC(C)(C)C)C(=O)N[C@@H](C[C@]1(O)C(=O)Nc2ccccc21)C(=O)NCC1CCCCC1 | 5.37 | > 85% | > 85% | > 85% | > 85 | > 85 | 5.32 | > 85% | 5.28 | 4.80
6 | NC(=O)C[C@H](NC(=O)OCc1ccccc1)C(=O)N[C@@H](C[C@]1(O)C(=O)Nc2ccccc21)C(=O)NCc1ccccc1 | 6.44 | inactive | inactive | inactive | > 85 | > 85 | – | inactive | 6.38 | –
7 | C[C@H](NC(=O)[C@H](Cc1ccc(OCc2ccccc2)cc1)NC(=O)OC(C)(C)C)C(=O)N[C@@H](C[C@]1(O)C(=O)Nc2ccccc21)C(=O)NC(c1ccccc1)c1ccccc1 | 5.76 | > 85% | inactive | > 85% | > 85 | > 85 | 5.40 | 30% | 5.57 | –
8 | C[C@H](NC(=O)OCc1ccccc1)C(=O)N[C@@H](C[C@]1(O)C(=O)Nc2ccccc21)C(=O)NCc1ccccc1 | 5.29 | > 85% | inactive | inactive | > 85 | > 85 | 4.35 | inactive | 5.40 | –
9 | C[C@H](NC(=O)[C@H](Cc1ccc(OCc2ccccc2)cc1)NC(=O)OC(C)(C)C)C(=O)N[C@@H](C[C@]1(O)C(=O)Nc2ccccc21)C(=O)NCc1cccc2ccccc12 | 5.85 | > 85% | > 85% | > 85% | > 85 | > 85 | 5.56 | > 85% | 5.72 | 5.57
10 | C[C@H](O)[C@@H](NC(=O)OCc1ccccc1)C(=O)N[C@@H](C[C@]1(O)C(=O)Nc2ccccc21)C(=O)NCc1ccccc1 | 6.06 | > 85% | inactive | 20% | > 85 | > 85 | 4.61 | inactive | 6.24 | –
11 | C[C@H](NC(=O)[C@H](Cc1ccc(OCc2ccccc2)cc1)NC(=O)OC(C)(C)C)C(=O)N[C@@H](C[C@]1(O)C(=O)N(C)c2ccccc21)C(=O)NCc1ccccc1 | 5.29 | > 85% | 27% | > 85% | > 85 | > 85 | 4.99 | 19% | 5.41 | –
12 | C[C@H](NC(=O)[C@H](Cc1ccc(OCc2ccccc2)cc1)NC(=O)OC(C)(C)C)C(=O)N[C@@H](C[C@]1(O)C(=O)Nc2ccccc21)C(=O)NCCC1CCCCC1 | 5.55 | > 85% | 19% | > 85% | > 85 | > 85 | 5.46 | 36% | 5.57 | –
13 | COC(=O)CCNC(=O)[C@H](C[C@]1(O)C(=O)Nc2ccccc21)NC(=O)[C@H](C)NC(=O)[C@H](Cc1ccc(OCc2ccccc2)cc1)NC(=O)OC(C)(C)C | 4.19 | 17% | > 85% | 15% | 31 | > 85 | – | 14% | – | 3.97
14 | C[C@H](NC(=O)[C@H](Cc1ccc(OCc2ccccc2)cc1)NC(=O)OC(C)(C)C)C(=O)N[C@@H](C[C@]1(O)C(=O)Nc2ccccc21)C(=O)NCCC(=O)O | – | 17% | > 85% | 19% | 14 | 18 | – | > 85% | – | 4.66
